Screening data deposited in PubChem by several laboratories.
Rows were chosen to be rich in hits. Some 2.6% of all compounds tested hit in one or more screens of this group.
Hsp70 activator – transcriptional activators of Hsp70; HeLa Hsp70 promoter luciferase reporter, luminescence; scaled: vehicle 0, proteasome-inhibitor control 100%; activation, % at 10 µM; 0.04% of 200,000 active; AID 1203;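 active means activation above the mean across all tested compounds plus 3 SD, cutoff set per campaign, cut at about 5.5% in these data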
Rad51 HR inh – Rad51 (human) homologous recombination inhibition; 0.085% of 200,000 active; inhibition, % at 10 µM; hRad51 DNA strand exchange, fluorescence dequenching;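 active means inhibition above 40% at the single screening dose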
Target sequence (Q06609 whole entry, looked up): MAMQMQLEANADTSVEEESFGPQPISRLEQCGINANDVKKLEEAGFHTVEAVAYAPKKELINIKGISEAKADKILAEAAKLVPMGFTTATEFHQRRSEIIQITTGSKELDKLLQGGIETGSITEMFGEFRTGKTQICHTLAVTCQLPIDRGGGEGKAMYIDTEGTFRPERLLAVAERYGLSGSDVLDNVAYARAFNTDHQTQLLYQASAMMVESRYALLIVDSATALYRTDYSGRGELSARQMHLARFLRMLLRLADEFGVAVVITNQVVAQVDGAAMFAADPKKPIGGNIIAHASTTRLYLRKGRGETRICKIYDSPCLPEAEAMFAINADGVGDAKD
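System: hRad51 filaments on single-stranded DNA; reagent: Fluorescein- and BHQ1-tagged 47-mer duplex; compound dosing: one concentration, 10 µM final; timing: filaments 15 min 37 °C, then compound 30 min; measured by: fluorescein emission 520 nm, excitation 485 nm; benchmarks: per-plate controls and blanks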
HSF1 activator – increases HSF-1 driven luciferase reporter signal | NIH3T3-HGL HSF-1 luciferase reporter, MG132, 8 h; 100% = twice DMSO control signal | activation, % at 9 µM | 1.7% of 300,000 active | AID 504408;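 active means mean replicate activation of at least 50% with a set share of replicates each reaching 50%; inconclusive means only one of those two conditions met; inactive means mean below 50% and too few replicates reaching it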
HSV replic up – increases HSV replication in cells; HSV replication augmentation in cells, fold increase; maximum fold increase; 0.005% of 220,000 active; in the data active means maximum fold increase above about 1.5; inconclusive means no clear call, values can overlap the other calls; tested in PC3 cells
Mdm2 ligase inh – inhibitors of human Mdm2 E3 ubiquitin ligase. Q00987. cell-based MDM2 ubiquitination luciferase reporter, 2 h; 0 = plate control, 100 = twice control, blank-subtracted. 0.11% of 210,000 active. signal enhancement, % at 5 µM;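 active means signal enhancement of 30% or more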;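 further: luminescence tracks abundance of the self-degrading MDM2-luciferase fusion protein; higher signal means inhibition of MDM2 E3 ligase activity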
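Material: Stable MDM2–luciferase fusion reporter cells | Amount: 2000 cells seeded into each well | Dosing: One concentration, 5 µM, with 0.2% DMSO | Incubation: 4 h cell settling then 2 h compound exposure, 37 °C | Measured by: Luciferase luminescence | Read-out basis: % enhancement relative to plate controls after blank subtraction | Benchmarks: Control and blank well means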
HSF1 inhib – HSF1 inhibition. NIH3T3-HGL HSE-luciferase, MG132-induced, luminescence 8 h; active compounds read low. 0.77% of 300,000 active. activity change, negative = inhibition, % at 7.5 µM (by protocol);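 active means more than half of replicate wells show activity change below -50%, luminescence cut by over half; inconclusive means some wells, but at most half, below -50%; inactive means no replicate well below -50%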;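 further: luciferase reports HSF-1 transcriptional activity via heat shock element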
A number is an active result; – = inactive; ? = inconclusive; · = no result given.

SMILES | Hsp70 activator | Rad51 HR inh | HSF1 activator | HSV replic up | Mdm2 ligase inh | HSF1 inhib
COc1ccccc1N1CC(C(=O)Nc2nnc(SCC(=O)N3CCOCC3)s2)CC1=O (configuration not stated) | · | · | – | · | · | –
C[C@@H]1CN(C(=O)c2cc(COc3cccc(C(F)(F)F)c3)on2)C[C@H](C)O1 | · | · | 94.7 | · | · | –
CCCC(=O)Nc1ccc(C#Cc2ccccc2)cc1 | – | – | 61.3 | – | – | –
CCC(NC(=S)NCc1ccc(F)cc1)c1ccc(C)cc1 (configuration not stated) | · | · | – | · | · | –
Cc1cccc2nc(COc3ccc(-c4ccccc4)cc3)cn12 | – | – | 65 | – | – | –
COc1cc2c(cc1OC)CN(c1ccc3ccccc3n1)CC2 | · | · | – | · | · | –
O=C(CSc1nnc(Nc2ccccc2)s1)Nc1ccc(S(=O)(=O)N2CCOCC2)cc1 | – | – | – | – | – | –
Cc1cccc(CS(=O)(=O)c2ncc(Cl)c(C(=O)NCc3ccccc3)n2)c1 | · | · | 326.6 | · | · | –
CCCc1cc(=O)oc2cc(OCC(=O)N3C[C@H]4C[C@@H](C3)c3cccc(=O)n3C4)c(Cl)cc12 | · | · | 57 | · | · | –
c1ccc(Cn2nnc(CNc3ccccc3)c2-c2c(CNc3ccccc3)nnn2Cc2ccccc2)cc1 | · | – | – | – | – | –
Oc1c(N=Nc2ccc(F)cc2)ccc2ccccc12 | · | · | – | · | · | –
O=C(/C=C/c1c(Cl)cccc1Cl)Nc1ccncc1 | – | – | ? | – | – | –
COc1ccc(C(C(=O)NC2CCCC2)N(Cc2ccccc2)C(=O)c2snc(C(N)=O)c2N)cc1OC (configuration not stated) | · | · | 52 | · | · | –
CO/N=C\CC(=O)Nc1ccc(Cl)cc1Cl | – | – | – | – | – | –
CN(Cc1cnccn1)C(=O)C1CCC(=O)N(CCc2ccccc2)C1 (configuration not stated) | · | · | – | · | · | –
O=C(O)CSC1CC(=O)N(c2ccc(Br)cc2)C1=O (configuration not stated) | · | · | – | · | · | –
O=C(Nc1cccc(-n2cccn2)c1)C1CCCN(Cc2ccccc2F)C1 (configuration not stated) | · | · | – | · | · | –
COc1ccc(NC(=O)C/C(C)=N/NC(=O)c2cccs2)c([N+](=O)[O-])c1 | · | · | 69.7 | · | · | –
COc1cc2cc(NC(C)=O)cc(NCc3ccccc3)c2cc1OC | · | · | 66.4 | · | · | –
COc1ccccc1C(=O)NCCC(=O)NNC(=O)Cn1ccc(C(F)(F)F)n1 | · | · | – | · | · | -77.3
Cc1ccc(SCCN2CCN(C)CC2)cc1 | · | · | 58 | · | · | –
CCCn1nnnc1SCC(=O)NC1CCCC1 | · | · | – | · | · | –
O=C(/C=C/c1cccs1)N1CCN(c2ccc(O)cc2)CC1 | – | 40.6 | – | – | – | –
Cc1ccc(S(=O)(=O)N(C)CC(=O)O/N=C(\N)c2cccc(Br)c2)cc1 | · | · | – | · | · | –
C/C(CC(=O)Nc1cccc(Cl)c1Cl)=N\NC(=O)c1ccccc1N | – | – | 55 | – | – | –
SMILES | Hsp70 activator | Rad51 HR inh | HSF1 activator | HSV replic up | Mdm2 ligase inh | HSF1 inhib
COC1(OC)C(/C=C/c2ccc(C)cc2)C(C#N)(C#N)C1(OC)OC (configuration not stated) | – | – | 55 | – | · | –
Cc1ccccc1-n1c(C)nc2ccccc21 | – | – | – | – | – | -52.5
COc1ccc(OC)c(C(=O)/C=C/c2ccccc2C(F)(F)F)c1 | – | · | 212.0 | · | – | –
O=C(CCN1C(=O)C2C3CCC(C3)C2C1=O)OCC(=O)c1cccc([N+](=O)[O-])c1 (configuration not stated) | – | – | – | – | – | –
CCC(=O)Nc1ccc(Cl)c(NC(=O)c2cccnc2)c1 | – | – | – | – | – | –
Cc1ccsc1/C=N/Nc1cccc(C(=O)O)c1 | – | · | – | – | · | -54
COc1cc2ccccc2cc1C(=O)Nc1ccccc1Cl | · | · | 93 | · | · | –
CCN1C(=O)[C@H]2[C@@H](c3ccc(-c4ccc(OC)cc4)cc3)N[C@@](CC(C)C)(C(=O)OC)[C@H]2C1=O | · | · | – | · | · | –
Cc1cc(C)n2nc(SCCOc3ccccc3)nc2n1 | – | – | – | – | – | –
CCOC(=O)c1cc(C)n(-c2ccccc2)c1C | · | – | – | – | – | –
Cc1ccc(NC(=O)c2ccc(OC(=O)COc3ccc(Cl)cc3C)cc2)cc1 | – | – | 58.9 | – | – | –
COC(=O)C1=Cc2cc(OC)cc([N+](=O)[O-])c2OC1N1CCOCC1 (configuration not stated) | · | · | – | · | · | –
CN(CC(=O)Nc1cccc(F)c1)CC(=O)Nc1cccc(S(N)(=O)=O)c1 | · | – | – | – | · | -72
Cc1ccccc1CS(=O)(=O)c1ncc(Cl)c(C(=O)Nc2ccc(F)cc2)n1 | · | · | – | · | · | –
CC(C)Cn1c(/C=N/Nc2nc3ccccc3[nH]2)nc2ccccc21 | – | – | – | – | – | –
Cc1cc(S(=O)(=O)N2CCCC2)ccc1OCC(=O)NCc1ccccc1 | · | · | – | · | · | -77.2
ClC(Cl)c1nnc(-c2ccccc2)c(-c2c[nH]c3ccccc23)n1 | – | – | 57 | – | – | –
COc1ccccc1-c1cc(C(F)(F)F)nc(S(=O)(=O)CCCC(=O)NC(C)C)n1 | – | – | 171.8 | – | – | –
Clc1ccc(SCCn2cncn2)cc1 | – | – | – | – | – | –
CC1CCCC(C)N1S(=O)(=O)c1ccc(NC(=O)CCn2cnc3ccccc3c2=O)cc1 (configuration not stated) | – | 126.2 | – | – | – | –
Nc1ccc(-n2nncc2-c2ccc(Cl)cc2)cc1 | – | – | – | – | · | –
CSc1ccccc1NC(=O)CSc1n[nH]c(C)c1[N+](=O)[O-] | – | – | – | – | – | –
CC(=O)NNc1ncnc2ccccc12 | – | – | · | – | – | ·
O=C(Nc1ccc2c(c1)OCO2)c1ccccc1 | · | · | 58.1 | · | · | –
O=C(C#Cc1ccccc1)c1cccc([N+](=O)[O-])c1 | – | – | 100.9 | – | – | –
SMILES | Hsp70 activator | Rad51 HR inh | HSF1 activator | HSV replic up | Mdm2 ligase inh | HSF1 inhib
Cc1nn(-c2ccccc2)c(C)c1/C=N/Nc1nc2ccccc2[nH]1 | – | – | 423 | – | – | –
COc1ccc(S(=O)(=O)N(C)CC(=O)N2CCC(C(N)=O)CC2)cc1Cl | – | – | 66 | – | – | –
O=c1oc(-c2ccccc2)nc2sc3c(c12)CCCC3 | – | – | 69 | – | – | –
CCc1nnc(NC(=O)C2CCCN2S(=O)(=O)c2ccc(C)cc2)s1 (configuration not stated) | – | · | – | · | – | –
COc1cc(/C=N/N=C(N)N)ccc1OCc1ccccc1Cl | – | – | 55 | – | – | –
COc1ccc(OC)c(NC(=O)c2nc(S(=O)(=O)Cc3ccccc3)ncc2Cl)c1 | · | · | – | · | · | -94.2
O=c1nc(/C=C/c2cccn2-c2ccc([N+](=O)[O-])cc2)cc(C(F)(F)F)[nH]1 | – | – | – | – | – | –
COc1ccc(-c2csc3nc(-c4ccccc4F)oc(=O)c23)cc1 | · | – | 78 | – | – | –
